Calls of active or inactive are those of the source. The calls are words filed in the database; no cut-off is given here.
Experiments:
[1] = test system: NCI-H23; assay: Growth inhibition of human NCI-H23 cells assessed as cell growth at 10 uM after 24 hrs by SRB assay relative to control; assay type: functional; conditions: NCI-H23, 24 h, read-out: Activity
Outline: (§1)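 NCI DTP one-dose screen: cells plated at density set by doubling rate, incubated overnight, then exposed to compound at 10 μM for 24 hours. Growth percentage from protein density at end versus start of experiment, relative to initial cell number.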

[2] = test system: HOP-62; assay: Growth inhibition of human HOP62 cells assessed as cell growth at 10 uM after 24 hrs by SRB assay relative to control; assay type: functional; conditions: HOP-62, 24 h, read-out: Activity; outline: as §1
[3] = test system: NCI-H460; assay: Antiproliferative activity against human NCI-H460 cells using 1% DMSO/water compound formulation after 72 hrs by MTT assay; assay type: functional, cell-based; conditions: NCI-H460, 72 h
Outline: (§2)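 MTT anti-proliferation on NSCLC lines. Compounds dissolved in DMSO, diluted with water to 1% DMSO, then into growth medium (max 0.032% DMSO on cells); or dissolved in 10% (w/v) 2-HPβCD in water, then diluted (max 0.008% w/w 2-HPβCD in wells; vehicle controls at 0.008%). IC50 = concentration giving 50% loss of viability versus control cells. Cisplatin dissolved in water with stirring.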

[4] = test system: NCI-H522; assay: Growth inhibition of human NCI-H522 cells after 24 hrs by SRB assay; assay type: functional; conditions: NCI-H522, 24 h; for CC50: read-out: LC50 (the source's name)
[5] = test system: NCI-H460; assay: Growth inhibition of human NCI-H460 cells assessed as cell growth at 10 uM after 24 hrs by SRB assay relative to control; assay type: functional; conditions: NCI-H460, 24 h, read-out: Activity; outline: as §1
[6] = test system: HCC827; assay: Antiproliferative activity against human HCC827 cells using 10% 2-HPbetaCD compound formulation after 72 hrs by MTT assay; assay type: functional, cell-based; conditions: HCC827, 72 h; outline: as §2
[7] = Aqueous solubility of the compound in water; assay type: physicochemical; conditions: buffer
[8] = test system: NCI-H226; assay: Growth inhibition of human NCI-H226 cells assessed as cell growth at 10 uM after 24 hrs by SRB assay relative to control; assay type: functional; conditions: NCI-H226, 24 h, read-out: Activity; outline: as §1
[9] = test system: NCI-H322M; assay: Growth inhibition of human NCI-H322M cells after 24 hrs by SRB assay; assay type: functional
[10] = Solubility of the compound in 1% DMSO/water solution; assay type: physicochemical; conditions: buffer
[11] = test system: HOP-92; assay: Growth inhibition of human HOP92 cells after 24 hrs by SRB assay; assay type: functional; conditions: HOP-92, 24 h; for CC50: read-out: LC50 (the source's name)
[12] = test system: NCI-H1975; assay: Antiproliferative activity against human NCI-H1975 cells using 1% DMSO/water compound formulation after 72 hrs by MTT assay; assay type: functional, cell-based; conditions: NCI-H1975, 72 h; outline: as §2
[13] = test system: HOP-92; assay: Growth inhibition of human HOP92 cells assessed as cell growth at 10 uM after 24 hrs by SRB assay relative to control; assay type: functional; conditions: HOP-92, 24 h, read-out: Activity; outline: as §1
[14] = test system: EKVX; assay: Growth inhibition of human EKVX cells assessed as cell growth at 10 uM after 24 hrs by SRB assay relative to control; assay type: functional; conditions: read-out: Activity; outline: as §1
[15] = test system: NCI-H23; assay: Growth inhibition of human NCI-H23 cells after 24 hrs by SRB assay; assay type: functional; conditions: NCI-H23, 24 h; for CC50: read-out: LC50 (the source's name)
[16] = test system: EKVX; assay: Growth inhibition of human EKVX cells after 24 hrs by SRB assay; assay type: functional
[17] = test system: NCI-H322M; assay: Growth inhibition of human NCI-H322M cells assessed as cell growth at 10 uM after 24 hrs by SRB assay relative to control; assay type: functional; conditions: read-out: Activity; outline: as §1
[18] = test system: A549; assay: Growth inhibition of human A549 cells assessed as cell growth at 10 uM after 24 hrs by SRB assay relative to control; assay type: functional; conditions: A549, 24 h, read-out: Activity; outline: as §1
[19] = Solubility of the compound in 10% 2-HPbetaCD/water solution; assay type: physicochemical
[20] = test system: NCI-H1975; assay: Antiproliferative activity against human NCI-H1975 cells using 10% 2-HPbetaCD compound formulation after 72 hrs by MTT assay; assay type: functional, cell-based; conditions: NCI-H1975, 72 h; outline: as §2
[21] = test system: A549; assay: Antiproliferative activity against human A549 cells using 10% 2-HPbetaCD compound formulation after 72 hrs by MTT assay; assay type: functional, cell-based; conditions: A549, 72 h; outline: as §2
[22] = test system: A549; assay: Antiproliferative activity against human A549 cells using 1% DMSO/water compound formulation after 72 hrs by MTT assay; assay type: functional, cell-based; conditions: A549, 72 h; outline: as §2
[23] = test system: NCI-H460; assay: Antiproliferative activity against human NCI-H460 cells using 10% 2-HPbetaCD compound formulation after 72 hrs by MTT assay; assay type: functional, cell-based; conditions: NCI-H460, 72 h; outline: as §2
[24] = test system: HCC827; assay: Antiproliferative activity against human HCC827 cells using 1% DMSO/water compound formulation after 72 hrs by MTT assay; assay type: functional, cell-based; conditions: HCC827, 72 h; outline: as §2
[25] = test system: NCI-H226; assay: Growth inhibition of human NCI-H226 cells after 24 hrs by SRB assay; assay type: functional; conditions: NCI-H226, 24 h
[26] = test system: A549; assay: Growth inhibition of human A549 cells after 24 hrs by SRB assay; assay type: functional; conditions: A549, 24 h; for CC50: read-out: LC50 (the source's name)
[27] = test system: NCI-H460; assay: Growth inhibition of human NCI-H460 cells after 24 hrs by SRB assay; assay type: functional; conditions: NCI-H460, 24 h; for CC50: read-out: LC50 (the source's name)
[28] = test system: HOP-62; assay: Growth inhibition of human HOP62 cells after 24 hrs by SRB assay; assay type: functional; conditions: HOP-62, 24 h
[29] = test system: NCI-H460; assay: Induction of apoptosis in human NCI-H460 cells assessed as cell rounding up to 1 hr by Annexin V-FITC/propidium iodide staining based fluorescence microscopic method; assay type: functional
[30] = test system: NCI-H460; assay: Induction of apoptosis in human NCI-H460 cells assessed as cell detachment up to 1 hr by Annexin V-FITC/propidium iodide staining based fluorescence microscopic method; assay type: functional
[31] = test system: NCI-H460; assay: Induction of apoptosis in human NCI-H460 cells assessed as cell shrinkage up to 1 hr by Annexin V-FITC/propidium iodide staining based fluorescence microscopic method; assay type: functional
[32] = test system: NCI-H460; assay: Disruption of mitochondrial membrane potential in human NCI-H460 cells at 98 uM up to 1 hr by JC1/DAPI staining based confocal microscopic method; assay type: functional, cell-based

Work on `CCCc1n(Cc2ccc3ccccc3c2)cc[n+]1Cc1ccc2ccccc2c1.[Br-]` yielded a growth at 10 µM [1] of -28.2%, a growth at 10 µM [2] of 5.82% and an IC50 [3] of 1910 nM. It also gave a GI50 [4] of 378 nM, a TGI [4] of 1680 nM and a CC50 [4] of 4920 nM. For the same compound, the growth at 10 µM [5] was 3.26%, the IC50 [6] was 1250 nM and the solubility [7] was < 500 µg/mL. It also gave a growth at 10 µM [8] of 0.23%, a GI50 [9] of 1960 nM and an LC50 (lethal concentration 50%) [9] of 23800 nM. The TGI [9] was 6000 nM, the solubility [10] was “Soluble” and the GI50 [11] was 863 nM. The TGI [11] was 2660 nM, the CC50 [11] was 7580 nM and the IC50 [12] was 850 nM. It also gave a growth at 10 µM [13] of -38.3%, a growth at 10 µM [14] of 21.1% and a GI50 [15] of 521 nM. For the same compound, the TGI [15] was 2510 nM, the CC50 [15] was 9770 nM and the GI50 [16] was 1710 nM. The LC50 [16] was 60500 nM, the TGI [16] was 11400 nM and the growth at 10 µM [17] was 23.2%. For the same compound, the growth at 10 µM [18] was 31.6%, the solubility ([19]; buffer) was > 4400 µg/mL and the IC50 [20] was 630 nM. It also gave an IC50 [21] of 2810 nM, an IC50 [22] of 2930 nM and an IC50 [23] of 2130 nM. For the same compound, the IC50 [24] was 1450 nM, the GI50 [25] was 1310 nM and the LC50 [25] was > 100000 nM. It also gave a TGI [25] of 3920 nM, a GI50 [26] of 2670 nM and a TGI [26] of 12100 nM. It also gave a CC50 [26] of 60300 nM, a GI50 [27] of 1220 nM and a TGI [27] of 3010 nM. For the same compound, the CC50 [27] was 7440 nM, the GI50 [28] was 1260 nM and the LC50 [28] was 6190 nM. For the same compound, the TGI [28] was 2800 nM.

With `Clc1c(Cl)[n+](Cc2ccc3ccccc3c2)cn1Cc1ccc2ccccc2c1` the IC50 [3] was 5000 nM, the Activity [29] was “Active” and the IC50 [12] was 5000 nM. The Activity [30] was “Active”, the Activity [31] was “Active” and the IC50 [22] was 9000 nM. The IC50 [24] was 6000 nM.

With `CC(C)c1n(Cc2ccc3ccccc3c2)cc[n+]1Cc1ccc2ccccc2c1.[Br-]` the IC50 [3] was 920 nM, the IC50 [6] was 1140 nM and the solubility [7] was < 500 µg/mL. The solubility [10] was “Soluble”, the IC50 [12] was 690 nM and the solubility ([19]; 10% 2-HPbetaCD/water solution, read-out: solubility) was > 4400 µg/mL. It also gave an IC50 [20] of 620 nM, an IC50 [21] of 2130 nM and an IC50 [22] of 2540 nM. It also gave an IC50 [23] of 860 nM and an IC50 [24] of 1290 nM.

In the case of `N#CC(C#N)=NNc1cccc(Cl)c1`, the Activity [32] is reported as “Active”.

For `CCCCc1n(Cc2ccc3ccccc3c2)cc[n+]1Cc1ccc2ccccc2c1.[Br-]`, the growth at 10 µM [1] was -23.8%, the growth at 10 µM [2] was -2.71% and the IC50 [3] was 2620 nM. The growth at 10 µM [5] was -13.1%, the IC50 [6] was 2180 nM and the solubility [7] was < 500 µg/mL. The growth at 10 µM [8] was -0.47%, the GI50 [9] was 1380 nM and the TGI [9] was 2750 nM. The solubility [10] was “Soluble”, the IC50 [12] was 1740 nM and the growth at 10 µM [13] was -38.2%. For the same compound, the growth at 10 µM [14] was 14.4%, the GI50 [15] was 793 nM and the TGI [15] was 2310 nM. It also gave a CC50 [15] of 5850 nM, a growth at 10 µM [17] of 23.3% and a growth at 10 µM [18] of 29.8%. The solubility ([19]; buffer) was > 4400 µg/mL, the IC50 [20] was 1020 nM and the IC50 [21] was 3250 nM. The IC50 [22] was 3500 nM, the IC50 [23] was 2430 nM and the IC50 [24] was 2640 nM.

Compound `Cc1n(Cc2ccc3ccccc3c2)cc[n+]1Cc1ccc2ccccc2c1.[Br-]` has a growth at 10 µM [1] of 5.53%, a growth at 10 µM [2] of 18% and an IC50 [3] of 2530 nM. The GI50 [4] was 256 nM, the TGI [4] was 1810 nM and the CC50 [4] was 6720 nM. For the same compound, the growth at 10 µM [5] was 9.12%, the IC50 [6] was 1980 nM and the solubility [7] was < 500 µg/mL. The growth at 10 µM [8] was 19%, the GI50 [9] was 2460 nM and the LC50 (lethal concentration 50%) [9] was 32900 nM. For the same compound, the TGI [9] was 10400 nM, the solubility [10] was “Soluble” and the GI50 [11] was 673 nM. For the same compound, the TGI [11] was 3640 nM, the CC50 [11] was 26400 nM and the IC50 [12] was 830 nM. It also gave a growth at 10 µM [13] of -20.3%, a growth at 10 µM [14] of 47% and a GI50 [15] of 717 nM. It also gave a TGI [15] of 2930 nM, a CC50 [15] of 10400 nM and a GI50 [16] of 2320 nM. For the same compound, the LC50 [16] was 52400 nM, the TGI [16] was 17100 nM and the growth at 10 µM [17] was 48.9%. The growth at 10 µM [18] was 42.3%, the solubility ([19]; buffer) was > 4400 µg/mL and the IC50 [20] was 750 nM. It also gave an IC50 [21] of 3430 nM, an IC50 [22] of 3420 nM and an IC50 [23] of 2700 nM. The IC50 [24] was 2340 nM, the GI50 [25] was 1850 nM and the LC50 [25] was 64100 nM. It also gave a TGI [25] of 10400 nM, a GI50 [26] of 3810 nM and a TGI [26] of 21300 nM. The CC50 [26] was 66100 nM, the GI50 [27] was 1590 nM and the TGI [27] was 10700 nM. It also gave a CC50 [27] of 44000 nM, a GI50 [28] of 1600 nM and an LC50 [28] of 45300 nM. It also gave a TGI [28] of 8350 nM.
